# Source: the RNAGym collection of RNA variant scans (doi:10.1126/science.aae0568)
# Variants at the floor of the assay were thinned out.
# B1: tRNA (parent)
# chain: GUUCCGUUGGCGUAAUGGUAACGCGUCUCCCUCCUAAGGAGAAGACUGCGGGUUCGAGUCCCGUACGGAACG
# Variants of: B1
# Assay: yeast fitness relative to wild type (ratio to wild type); higher = fitter; tRNA-Arg(CCU), competitive growth, 37 C, YPD
# Outline: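 The tRNA-Arg(CCU) gene variants were made by chemical synthesis with a 3% per-site mutation rate at 69 sites and inserted at the native genomic locus of Saccharomyces cerevisiae. After pooling, the strains were competed in YPD at 37°C for 24 hours in six parallel replicates. Gene amplicons from the start population and each end population were read by 100-nucleotide paired-end sequencing, and Darwinian fitness relative to wild type was taken from genotype frequency changes. Genotypes needed ≥ 100 starting reads, and estimates < 0.5 were set to 0.5.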
row,Variant,yeast fitness
1,GUUCCGUUGGCGUGAUGGUAACGCGUCUCCCUCCUAAGGAGAAGACUGCGGGUUCGAGUCCCGUACGUAACG [A14G G68U],0.826
2,GUUCCGUUGGCGUGAUGGUAACGCGUCUCCCUCCUAAGGAGAAGACUGCGGGUUCGAGUCCCGUACGUAUCG [A14G G68U A70U],≤ 0.5
3,GUUCCGUUGGCGUGAAGGUAACGGGUCUCCCUCCUAAGGAGAAGGCUGCGGGUUCGAGUCCAGUACGGCACG [A14G U16A C24G A45G C62A A69C],≤ 0.5
4,GUUCCGUUGGCGUGAAGGUAACGCGUCUCCCUACUAAGGAGAAGACUGCGGGUUUGAGUCCCGUACGGAACG [A14G U16A C33A C55U],0.67
5,GUUCCGUUGGCGUGACGGUAACGCGUCUCCCUCCUAAGGAGAAGACUGCGGGUUCGAGUCCCGUACGGAACG [A14G U16C],0.897
6,GUUCCGUUGGCGUGAGGGUAACGCGUCUCCCUCCUAAGGAGAAGACUGCGGGUUCGAGUCCCGUACGGAACG [A14G U16G],0.742
7,GUUCCGUUGGCGUGAGGGUAACGCGUCUCCCUCCUUAGGAGAAGACUGCGGGUUCGAGUCCCGUACGCAACG [A14G U16G A36U G68C],≤ 0.5
8,GUUCCGUUGGCGUGAGGGUAACGGGCCUCCCUCCUAAGGAGAAGACGGCCGGUUCGAGUCCCGUACGGAACG [A14G U16G C24G U26C U47G G50C],0.515
9,GUUCCGUUGGCGUGAGGGUAACGCGUCUGCCUCCUAAGGAGAAGACUGCGGGUUCGAAUCCCGUACGGAACG [A14G U16G C29G G58A],≤ 0.5
10,GUUCCGUUGGCGUGAUGGAAACGCGUCUCCCUCCUAAGGAGAAGACUGCGGGUUCGAGUCCCGUACGGAACG [A14G U19A],0.809
11,GUUCCGUUGGCGUGAUGGAAACGCGUCUCCCUCUUAAGGAGAAGACUGCGGGUUCGAGUCCCGUACGGAACG [A14G U19A C34U],≤ 0.5
12,GUUCCGUUGGCGUGAUGGCUACGCGUCUCCCUCCUAAGGAGAAGACUGCGGGUUCGAGUCCCGUACGGAACG [A14G U19C A20U],0.773
13,GUUCCGUUGGCGUGAUGGCAUCGCGUCUCCCUCCUAAGGAGAAGACUGCGGGUUCGAGUCCCGUACGUAACG [A14G U19C A21U G68U],≤ 0.5
14,GUUCCGUUGGCGUGAUGGCAACGCGUCUCCGUCCUAUGGAGAAGACUGCGGGUUCGAGUCCCGUUCGGAACG [A14G U19C C31G A37U A65U],≤ 0.5
15,GUUCCGUUGGCGUGAUGGCAACGCGUCUCCCUCCCAAGGGGAAGACUGCGGGUUCGAGUCCCGUACGGAACG [A14G U19C U35C A40G],≤ 0.5
16,GUUCCGUUGGCGUGAUGGCAACGCGUCUCCCUCCUAAGGAGAAGACUGCGGGUUCGAGACCCGUACGGAACG [A14G U19C U59A],≤ 0.5
17,GUUCCGUUGGCGUGAUGGGAACGCGUCUCCCUCCUAAGGAGAAGACUGCGGGUUCGAGUCCCGUACGGAACG [A14G U19G],0.856
18,GUUCCGUUGGCGUGAUGGGAACGCGUCUCCCUCCUAAGGAGAAGAUUGCGGGUUCGGGUCCCGUACGGACCG [A14G U19G C46U A57G A70C],≤ 0.5
19,GUUCCGUUGGCGUGAUGGGAACGCGUCUCCCUCCUAAGGAGAAGACUCCGGGUGCGAGUCCCGUCCGGAACG [A14G U19G G48C U54G A65C],≤ 0.5

row,Variant,yeast fitness
1,GUUCCGUUGGCGUGAUGGUAACGCGCCUCCCUCCUAAGGAGAAGACUGCGGGUUCGAGUCCCGUACGGAACG [A14G U26C],0.879
2,GUUCCGUUGGCGUGAUGGUAACGCGCCUCCCUCCUAGGGAGAAGACUGCGGGUUCGAGUCCCGUACGGAACG [A14G U26C A37G],≤ 0.5
3,GUUCCGUUGGCGUGAUGGUAACGCGCCUCCCUCCUAGGGAGAAGACUGCGGGUUCGAGUCCCGUACAGAACG [A14G U26C A37G G67A],0.539
4,GUUCCGUUGGCGUGAUGGUAACGCGCCUCUCUCCUAAGGAGAAGACUGCGGGUUCGAGUCCCGUACGGAACG [A14G U26C C30U],0.567
5,GUUCCGUUGGCGUGAUGGUAACGCGCCUCCCUCCUAAGGAGAAGACUGCGGGUUCGAGUCCCGUACGAAACG [A14G U26C G68A],0.557
6,GUUCCGUUGGCGUGAUGGUAACGCGCCACCCUCCUAAGGAGAAGACUGCGGGUUCGAGUCCCGUUCGGAACG [A14G U26C U28A A65U],≤ 0.5
7,GUUCCGUUGGCGUGAUGGUAACGCGGCUCCCUCCUAAGGAGACGAAUGCGGGUUCGAGUCCCGUACGGAACG [A14G U26G A43C C46A],≤ 0.5
8,GUUCCGUUGGCGUGAUGGUAACGCGGCUCCCUCCUAAGGAGAAGACUGCGGCUUCGAGUACCGUACGGAACG [A14G U26G G52C C60A],0.616
9,GUUCCGUUGGCGUGAUGGUAACGCGGCUCCCUCCUAAGGAGAAGACUGCGGGUGCGAGUCCCGUACGGUACG [A14G U26G U54G A69U],≤ 0.5
10,GUUCCGUUGGCGUGAUGGUAACGCGUCCCCCUCCUAAGGAGAAGACUGCGGGUUCGAGUCCCGUACGGAACG [A14G U28C],0.692
11,GUUCCGUUGGCGUGAUGGUAACGCGUCCCCCUCCUAAGGUGAAGACUGCGGGUUCGAGUCCCGUACGGAACG [A14G U28C A40U],0.691
12,GUUCCGUUGGCGUGAUGGUAACGCGUCCCCCUCCUAAGGAGAAGACUGCGGGUUCGAGUCUCGUACGGAACG [A14G U28C C61U],0.577
13,GUUCCGUUGGCGUGAUGGUAACGCGUCCCCCUCCUAAGGAGAAGACUGCGGGUUCGAGUCCCGUACGAAACG [A14G U28C G68A],≤ 0.5
14,GUUCCGUUGGCGUGAUGGUAACGCGUCGUCCUCCUAAGGAGAAGACUGUGGGUAUGAGUCCCGUACGGACCG [A14G U28G C29U C49U U54A C55U A70C],0.603
15,GUUCCGUUGGCGUGAUGGUAACGCGUCUCCCACCUAAGGAGAAGACUGCGGGUUCGAGUCCUGUACGGAACG [A14G U32A C62U],≤ 0.5
16,GUUCCGUUGGCGUGAUGGUAACGCGUCUCCCCCCUAAGGAGAAGACUGCGGGUUCGAGUCCCGUACGGAACG [A14G U32C],0.931
17,GUUCCGUUGGCGUGAUGGUAACGCGUCUCCCCCCUAAGGAGCAGACUGCGGGUUCGUGUCGCGUACGGAACG [A14G U32C A42C A57U C61G],≤ 0.5
18,GUUCCGUUGGCGUGAUGGUAACGCGUCUCCCCCCUAAGGAGGAGACUGCGGGUUCGAGCCCCGUACGGAACG [A14G U32C A42G U59C],≤ 0.5
